Bioassay records from PubChem.
Yeast life ext – compounds extending yeast replicative lifespan, primary screen, S. cerevisiae, OD615; S. cerevisiae growth with nicotinamide; deaD strain in restrictive glucose medium; 130,000 tested, 0.68% active; AID 775, 2007; inhibition of the nicotinamide effect, % at 10 µM;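 active = inhibition above a set limit, placed 3 SD over the median of all compounds, cut at about 26% in these data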
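Buffer or medium: CSMM-D glucose medium, restrictive; test system: modified budding yeast, DeaD strain; compound: single dose 10 µM compound, 0.25% DMSO; schedule: culture preincubation 4 h, compound exposure 48 h, both 30 °C; detection: optical density (absorbance) at 615 nm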
sdo1 growth – growth rescue of sdo1-depleted yeast, primary screen, S. cerevisiae, bone marrow failure model. S. cerevisiae sdo1-depleted JHY4D growth rescue, OD600 30 h; stronger effect = higher value; pdr5 snq2 efflux-pump mutant strain. z-score at 10 µM. 140,000 tested, 0.21% active. AID 817, 2007;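 active = z-score above 3 at both the 24 hr and the 30 hr optical density reads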
sEH activator – soluble epoxide hydrolase activators, primary screen, biochemical, human sEH; purified human sEH enzymatic activity, activator screen; Bifunctional epoxide hydrolase 2 (Homo sapiens), P34913; 91,000 tested, 0.04% active; AID 717, 2007; activation, % at 2 µM; in the data active = activation above about 37%
Target sequence (P34913 whole entry, looked up): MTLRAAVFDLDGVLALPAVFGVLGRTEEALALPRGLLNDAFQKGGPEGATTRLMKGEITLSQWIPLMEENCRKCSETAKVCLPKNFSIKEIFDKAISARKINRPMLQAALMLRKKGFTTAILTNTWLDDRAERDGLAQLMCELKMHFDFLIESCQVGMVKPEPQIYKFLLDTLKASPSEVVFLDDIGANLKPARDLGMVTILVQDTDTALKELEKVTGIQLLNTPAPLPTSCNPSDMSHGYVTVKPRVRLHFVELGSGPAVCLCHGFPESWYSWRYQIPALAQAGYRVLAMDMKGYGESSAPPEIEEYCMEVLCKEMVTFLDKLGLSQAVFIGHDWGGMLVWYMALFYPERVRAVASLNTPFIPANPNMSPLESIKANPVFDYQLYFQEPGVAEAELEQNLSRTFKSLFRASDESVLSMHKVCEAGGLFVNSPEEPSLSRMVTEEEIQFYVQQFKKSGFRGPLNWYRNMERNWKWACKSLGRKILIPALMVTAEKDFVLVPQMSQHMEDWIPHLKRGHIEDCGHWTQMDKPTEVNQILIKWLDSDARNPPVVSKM
sEH inhibitor – soluble epoxide hydrolase inhibitors, primary screen, biochemical, human sEH; Bifunctional epoxide hydrolase 2 (Homo sapiens), P34913; recombinant human sEH enzymatic activity assay; inhibition, % at 2 µM; 91,000 tested, 0.34% active; AID 707, 2007; in the data active = inhibition above about 80%
Measles CPE – compounds protecting cells from measles virus cytopathic effect, primary screen, measles RdRp inhibitor project, single point, MLSMR library, absorbance; Measles virus-infected cells, CPE protection; protection (pct of control), % at 4 µM; 140,000 tested, 1.5% active; AID 841, 2007; in the data active = protection mostly above about 24%, no sharp cut-off; inactive = mostly below about 26%
BB579 growth dn – growth inhibitors of yeast BB579 in restrictive medium, primary screen, yeast lifespan-shortening project, S. cerevisiae; inhibition, % at 10 µM; OD615, 48 h; 140,000 tested, 0.51% active;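 active = inhibition above a set limit, 3 SD over the mean compound inhibition, cut at about 44% in these data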
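System: DeaD yeast strain BB579; buffer or medium: CSMM-D dextrose restrictive medium; technique: OD at 615 nm; schedule: 4 h cell preincubation, 48 h compound exposure, 30 °C humidified; doses: single 10 µM dose; controls: amphotericin B 10 µg/mL, positive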
A number is an active result; - = inactive; . = not tested or not shown. Hits are enriched below; roughly 3% of the tested compounds scored in any of these assays.

SMILES	Yeast life ext	sdo1 growth	sEH activator	sEH inhibitor	Measles CPE	BB579 growth dn
Cn1c(=O)c2c(nc(SCC(=O)NCc3ccco3)n2C)n(C)c1=O	-	-	-	-	33	-
CCNC(=S)NNC(=O)C1CCCCC1	-	-	-	-	28	-
Cc1cc([N+](=O)[O-])nn1CC(=O)NCc1ccco1	-	-	.	.	-	-
COc1ccc(-n2c(SCC(=O)Nc3ccc4c(c3)OCO4)nc3ccccc3c2=O)cc1	-	-	-	-	-	-
Cn1c(=O)c2c(nc(Br)n2CC(=O)c2cccs2)n(C)c1=O	36	-	-	-	-	-
CC1N(O)C(C)(C)C(c2ccccc2)=[N+]1[O-] (stereo not drawn)	.	-	-	-	-	-
CCOC(=O)C(=O)NNc1cccc(C)c1C	-	-	.	.	45	-
CCc1ccccc1NS(=O)(=O)c1ccc2c(c1)NC(=O)CC(=O)N2	-	-	.	.	36.8	-
COc1ccc(N(C)C(=S)Nc2ccc3nc(C)c(C)nc3c2)cc1	43	-	.	.	-	-
CC(OC(=O)CCCN1C(=O)c2ccccc2C1=O)C(=O)Nc1ncc(Cl)cc1Cl (stereo not drawn)	30	-	.	.	-	-
OCCNCCCCOc1ccc(OCc2ccccc2)cc1	-	-	.	.	-	-
COC(=O)C1CCN(C(=O)c2sc3nc(-c4ccc(F)cc4)cn3c2C)CC1	-	-	-	-	39.4	-
COc1cc(/C=N\n2nnnc2N)ccc1OCc1ccc(F)cc1	-	-	-	-	60	-
O=C(Oc1ccc(Cl)c2cccnc12)c1ccco1	-	-	-	-	-	96
O=C(CSc1nc2ccccc2n1-c1ccccc1)Nc1ncc(Cl)cc1Cl	-	-	.	.	53	-
N[C@@H](Cc1ccc(O)c(I)c1)C(=O)O	-	-	.	.	-	-
O=c1c(Cl)c(NCc2ccc(F)cc2)cnn1C12CC3CC(CC(C3)C1)C2	-	-	.	.	36	-
O=C(CNC(=O)c1ccc(Cl)cc1)NCC(F)(F)F	-	-	.	.	-	-
O=C(CN1CC(c2ccccc2)CC1=O)N/N=C/c1cc(Br)ccc1O (stereo not drawn)	-	-	.	.	-	-
S=C(c1cn(Cc2ccc(Br)cc2)c2ccccc12)N1CCOCC1	-	-	.	.	-	-
O=C1/C(=C\c2ccc(-c3ccccc3[N+](=O)[O-])o2)C(c2ccccc2)=NN1c1ccccc1	.	-	-	-	-	-
COc1ccccc1CNC(=O)C(CCSC)NS(=O)(=O)c1ccc2c(c1)oc(=O)n2C (stereo not drawn)	87	-	-	-	-	-
Cc1cc(N/N=C/c2ccc(Cl)cc2Cl)nc(NCc2ccccc2)n1	-	-	.	.	-	99
COC(=O)C(C)(C)ONC(=O)Nc1ccccc1	-	-	.	.	-	-
C=CCn1c2ccccc2c2nnc(SCC(=O)OCN3C(=O)c4ccccc4C3=O)nc21	.	-	-	-	-	-
SMILES	Yeast life ext	sdo1 growth	sEH activator	sEH inhibitor	Measles CPE	BB579 growth dn
COC(=O)c1nc(NC(=O)C(C)(C)C)n[nH]1	-	-	-	-	36	-
Cc1cc(C)c(C#N)c(SCc2c(F)cccc2[N+](=O)[O-])n1	-	-	.	.	-	-
CCOC(=O)c1sc(NC(=O)CCCn2nc([N+](=O)[O-])cc2C)c(C(=O)OCC)c1C	-	-	.	.	-	-
C/C(=N\NC(=O)C1CC1)c1cccs1	27.2	-	.	.	-	-
Cc1ccc(-c2ccc(/C=C3\C(=O)ON=C3c3ccccc3)o2)c([N+](=O)[O-])c1	71	-	-	-	-	-
Cc1ccccc1Cn1nc(C)c(NC(=O)C2c3ccccc3Oc3ccccc32)c1C	-	-	.	.	-	-
O=c1c2[nH]c3ccccc3c2ncn1Cc1ccco1	71.9	-	-	-	-	-
COc1cc(CN2CCC(C(=O)N3CCN(c4ccccc4F)CC3)CC2)cc(OC)c1O	-	-	-	-	51	-
O=C(Cc1ccccc1)Nc1nnc(-c2cccs2)s1	-	-	-	-	-	-
CNc1ccc(Br)cc(C(=O)/C=C/c2ccc3c(c2)OCO3)c1=O	-	-	-	-	54	-
